According to ChEMBL document CHEMBL3627632, “Novel 1,4-naphthoquinone-based sulfonamides: Synthesis, QSAR, anticancer and antimalarial studies” (Eur J Med Chem, 2015):

Assays:
[1] = Cytotoxicity against human MOLT3 cells after 48 hrs by XTT assay; type: functional, cell-based; settings: MOLT-3, 48 h
Procedure, shortened: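 Suspension MOLT-3 cells seeded at 10,000-20,000 per well and preincubated 24 h at 37 °C, 5% CO2. Compound serial dilutions added in an equal volume of medium, DMSO as negative control, then 48 h. Surviving cells measured by XTT. IC50 is the concentration inhibiting growth 50% relative to the DMSO control.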

Plasmodium falciparum = test: Antimalarial activity against multidrug-resistant Plasmodium falciparum K1 infected in human erythrocytes after 48 hrs by [3H]hypoxanthine incorporation assay; type: functional, organism-based
Procedure, shortened: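 K1 parasites kept in RPMI 1640 with 20 mM HEPES, 32 mM NaHCO3, 10% human serum and 3% erythrocytes, at 37 °C under 3% CO2. Ring-stage culture (1.5% haematocrit, 1% parasitemia) was exposed to compound for 24 h at 0.1% DMSO final. 0.5 µCi [3H]hypoxanthine was then added for a further 24 h. Incorporation was scintillation-counted, and growth was expressed as treated/untreated cpm ×100.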

A549 = test: Cytotoxicity against human A549 cells after 48 hrs by MTT assay; type: functional, cell-based; settings: A549, 48 h
Procedure, shortened: (§1)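 Adherent cells seeded at 10,000-20,000 per well and preincubated 24 h at 37 °C, 5% CO2. Serial dilutions of compound added in an equal volume of medium, DMSO as negative control, then 48 h further incubation. Surviving cells measured by MTT.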

Vero = test: Cytotoxicity against African green monkey Vero cells after 4 days by GFP detection method; type: cell-based; settings: Chlorocebus sabaeus, 96 h
Procedure, shortened: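 Vero cells stably transfected with pEGFP-N1, kept in MEM with 10% heat-inactivated FBS, 2 mM L-glutamine, 1 mM pyruvate, 0.8 mg/mL geneticin at 37 °C, 5% CO2. Cells at 3.3 × 10^4 cells/mL added to compounds prediluted in 0.5% DMSO, 384-well, 4 days. GFP fluorescence read at ex 485/em 535 nm, day-0 background subtracted. IC50 from 6-point 3-fold dilution curves.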

HepG2 = test: Cytotoxicity against human HepG2 cells after 48 hrs by MTT assay; type: functional, cell-based; settings: HepG2, 48 h
Procedure, shortened: as §1, with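 “MTT. IC50 is the concentration giving 50% growth inhibition relative to the DMSO control.” for “MTT.”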

[2] = Cytotoxicity against HuCCa1 cells after 48 hrs by MTT assay; type: functional, cell-based; settings: Homo sapiens, HuCC-A1, 48 h
Procedure, shortened: as §1, with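 “MTT. IC50 is the concentration giving 50% growth inhibition relative to the DMSO control.” for “MTT.”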

[3] = Plasmodium falciparum, K1, read-out: IC50

Compound | IC50 [1] [µM] | IC50 (Plasmodium falciparum) | IC50 (A549) [µM] | IC50 (Vero) [µM] | IC50 (HepG2) [µM] | IC50 [2] [µM] | IC50 (Plasmodium falciparum; [3]) [µM]
O=C1C(Cl)=C(Nc2ccc(S(=O)(=O)NCCc3ccccn3)cc2)C(=O)c2ccccc21 | 1.37 | Not Active | 31.4 | 99.9 | 10.3 | 5.88 | 
O=C1C(Cl)=C(Nc2ccc(S(=O)(=O)NCCc3ccccc3)cc2)C(=O)c2ccccc21 | 2.18 | Not Active | 11.2 | > 107 | 6.27 | 4.93 | 
COc1ccc(CCNS(=O)(=O)c2ccc(NC3=C(Cl)C(=O)c4ccccc4C3=O)cc2)cc1OC | 2.05 |  | 13 | 21.1 | 6.07 | 5.5 | 9.96
O=C1C(Cl)=C(Nc2ccc(S(=O)(=O)NCc3ccccn3)cc2)C(=O)c2ccccc21 | 1.37 | Not Active | 5.88 | 10.8 | 3.3 | 5 | 
O=C1C(Cl)=C(Nc2ccc(S(=O)(=O)N3CCc4ccccc4C3)cc2)C(=O)c2ccccc21 | 8.56 |  | 48.4 | 20.3 | 36.9 | 57.8 | 14.7
COc1cc2c(cc1OC)CN(S(=O)(=O)c1ccc(NC3=C(Cl)C(=O)c4ccccc4C3=O)cc1)CC2 | 1.73 |  | 20.2 | 0.944 | 14.4 | 5.21 | 2.8
O=C1C(Cl)=C(Nc2cccc(S(=O)(=O)NCCc3ccccn3)c2)C(=O)c2ccccc21 | 2.2 | Not Active | 3.93 | 20.2 | 5.13 | 5.77 | 
O=C1C(Cl)=C(Nc2cccc(S(=O)(=O)NCCc3ccccc3)c2)C(=O)c2ccccc21 | 3.3 |  | 31.1 | 3.85 | 12.8 | 9.47 | 6.3
COc1ccc(CCNS(=O)(=O)c2cccc(NC3=C(Cl)C(=O)c4ccccc4C3=O)c2)cc1OC | 4.95 |  | 27.2 | 3.76 | 9.49 | 8.5 | 10.1
O=C1C(Cl)=C(Nc2cccc(S(=O)(=O)NCc3ccccn3)c2)C(=O)c2ccccc21 | 2.38 | Not Active | 2.31 | 2.82 | 4.56 | 3.66 | 
O=C1C(Cl)=C(Nc2cccc(S(=O)(=O)N3CCc4ccccc4C3)c2)C(=O)c2ccccc21 | 1.92 |  | 21.9 | 4.2 | 11 | 6.08 | 7.27
COc1cc2c(cc1OC)CN(S(=O)(=O)c1cccc(NC3=C(Cl)C(=O)c4ccccc4C3=O)c1)CC2 | 2.34 |  | 63.1 | 11.2 | 43.3 | 26.4 | 8.79
O[C@@H](c1cc(C(F)(F)F)nc2c(C(F)(F)F)cccc12)[C@H]1CCCCN1 (relative stereo) [(S,R)-MEFLOQUINE] |  |  |  |  |  |  | 0.0269
C[C@H]1[C@@H](O)O[C@@H]2O[C@@]3(C)CC[C@H]4[C@H](C)CC[C@@H]1[C@@]24OO3 [ARTENIMOL] |  |  |  |  |  |  | 0.00142
COc1cccc2c1C(=O)c1c(O)c3c(c(O)c1C2=O)C[C@@](O)(C(=O)CO)C[C@@H]3O[C@H]1C[C@H](N)[C@H](O)[C@H](C)O1 [DOXORUBICIN] |  |  |  |  |  | 0.42 | 
Cc1c2ccncc2c(C)c2c1[nH]c1ccccc12 [ELLIPTECINE] |  |  |  | 4.05 |  |  | 
COc1cc([C@@H]2c3cc4c(cc3[C@@H](O[C@@H]3O[C@@H]5CO[C@@H](C)O[C@H]5[C@H](O)[C@H]3O)[C@H]3COC(=O)[C@H]23)OCO4)cc(OC)c1O [ETOPOSIDE] | 0.041 |  |  |  | 34 |  | 
